Assay results from ChEMBL document CHEMBL1129336, “Ryanodine action at calcium release channels. 2. relation to substituents of the cyclohexane ring” (J Med Chem, 1996).

What was measured:
[1] = target: Ryanodine receptor 1 (Oryctolagus cuniculus) (UniProt P11716); assay: Displacement of [3H]ryanodine from ryanodine receptor(ryr) of rabbit skeletal muscle
Method in brief: (§1)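 Radioligand displacement assays of [3H]ryanodine binding at the ryanodine receptor, one each on rabbit skeletal muscle, mouse brain and canine ventricle preparations. Values are means of three to five experiments, each run in duplicate; standard error is reported as percent of the mean.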

[2] = Inhibition of contraction on electrical stimulation of cardiac muscle using rat right ventricular muscle strips; format: functional, Muscle tissue
Method in brief: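 Physiological function test on intact rat ventricular muscle strips, in which the read-out depends on both tissue penetration and receptor potency. Values are expressed as IC50 from three to five experiments; standard error is reported as percent of the mean.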

[3] = target: T1, Ryanodine receptor 2 (Canis lupus familiaris) (UniProt Q8WN72); assay: Displacement of [3H]ryanodine binding to ryanodine receptor(ryr) in canine left ventricular membranes; format: cell membranes; method in brief: as §1
T1 sequence (whole entry): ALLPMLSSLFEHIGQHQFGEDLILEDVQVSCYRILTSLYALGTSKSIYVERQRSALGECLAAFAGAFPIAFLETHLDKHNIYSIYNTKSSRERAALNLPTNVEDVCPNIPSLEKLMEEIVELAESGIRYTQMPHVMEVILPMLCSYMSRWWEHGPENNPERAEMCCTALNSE

[4] = Inhibition of the contraction on electrical stimulation of cardiac muscle using rat right ventricular muscle strips; format: functional, tissue-based; details: Muscle tissue
Method in brief: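 Contractility test on intact rat ventricular muscle strips. The read-out reflects both tissue penetration and receptor action. Values are means of three to five experiments, expressed as IC50.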

[5] = target: Ryanodine receptor 2 (Mus musculus) (UniProt E9Q401); assay: Displacement of [3H]ryanodine from ryanodine receptor(ryr) of Mouse brain
[6] = Inhibitory activity against ryanodine receptor in rabbit muscle; format: functional, Oryctolagus cuniculus
Method in brief: (§2)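 Ryanodine receptor binding assays on tissue preparations. Values are means of three to five experiments, each run in duplicate. Results are reported as Ki for the cardiac ventricle preparation.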

[7] = Inhibitory activity against ryanodine receptor in Mouse brain; format: functional, tissue-based
[8] = target: T2, Ryanodine receptor 2 (Canis lupus familiaris, UniProt Q8WN72); assay: Binding affinity towards ryanodine receptor in canine ventrical preparation; method in brief: as §2
T2 sequence (Q8WN72 whole entry): T1 sequence (whole entry)

Sequence of Ryanodine receptor 1 (Oryctolagus cuniculus) (P11716 whole entry): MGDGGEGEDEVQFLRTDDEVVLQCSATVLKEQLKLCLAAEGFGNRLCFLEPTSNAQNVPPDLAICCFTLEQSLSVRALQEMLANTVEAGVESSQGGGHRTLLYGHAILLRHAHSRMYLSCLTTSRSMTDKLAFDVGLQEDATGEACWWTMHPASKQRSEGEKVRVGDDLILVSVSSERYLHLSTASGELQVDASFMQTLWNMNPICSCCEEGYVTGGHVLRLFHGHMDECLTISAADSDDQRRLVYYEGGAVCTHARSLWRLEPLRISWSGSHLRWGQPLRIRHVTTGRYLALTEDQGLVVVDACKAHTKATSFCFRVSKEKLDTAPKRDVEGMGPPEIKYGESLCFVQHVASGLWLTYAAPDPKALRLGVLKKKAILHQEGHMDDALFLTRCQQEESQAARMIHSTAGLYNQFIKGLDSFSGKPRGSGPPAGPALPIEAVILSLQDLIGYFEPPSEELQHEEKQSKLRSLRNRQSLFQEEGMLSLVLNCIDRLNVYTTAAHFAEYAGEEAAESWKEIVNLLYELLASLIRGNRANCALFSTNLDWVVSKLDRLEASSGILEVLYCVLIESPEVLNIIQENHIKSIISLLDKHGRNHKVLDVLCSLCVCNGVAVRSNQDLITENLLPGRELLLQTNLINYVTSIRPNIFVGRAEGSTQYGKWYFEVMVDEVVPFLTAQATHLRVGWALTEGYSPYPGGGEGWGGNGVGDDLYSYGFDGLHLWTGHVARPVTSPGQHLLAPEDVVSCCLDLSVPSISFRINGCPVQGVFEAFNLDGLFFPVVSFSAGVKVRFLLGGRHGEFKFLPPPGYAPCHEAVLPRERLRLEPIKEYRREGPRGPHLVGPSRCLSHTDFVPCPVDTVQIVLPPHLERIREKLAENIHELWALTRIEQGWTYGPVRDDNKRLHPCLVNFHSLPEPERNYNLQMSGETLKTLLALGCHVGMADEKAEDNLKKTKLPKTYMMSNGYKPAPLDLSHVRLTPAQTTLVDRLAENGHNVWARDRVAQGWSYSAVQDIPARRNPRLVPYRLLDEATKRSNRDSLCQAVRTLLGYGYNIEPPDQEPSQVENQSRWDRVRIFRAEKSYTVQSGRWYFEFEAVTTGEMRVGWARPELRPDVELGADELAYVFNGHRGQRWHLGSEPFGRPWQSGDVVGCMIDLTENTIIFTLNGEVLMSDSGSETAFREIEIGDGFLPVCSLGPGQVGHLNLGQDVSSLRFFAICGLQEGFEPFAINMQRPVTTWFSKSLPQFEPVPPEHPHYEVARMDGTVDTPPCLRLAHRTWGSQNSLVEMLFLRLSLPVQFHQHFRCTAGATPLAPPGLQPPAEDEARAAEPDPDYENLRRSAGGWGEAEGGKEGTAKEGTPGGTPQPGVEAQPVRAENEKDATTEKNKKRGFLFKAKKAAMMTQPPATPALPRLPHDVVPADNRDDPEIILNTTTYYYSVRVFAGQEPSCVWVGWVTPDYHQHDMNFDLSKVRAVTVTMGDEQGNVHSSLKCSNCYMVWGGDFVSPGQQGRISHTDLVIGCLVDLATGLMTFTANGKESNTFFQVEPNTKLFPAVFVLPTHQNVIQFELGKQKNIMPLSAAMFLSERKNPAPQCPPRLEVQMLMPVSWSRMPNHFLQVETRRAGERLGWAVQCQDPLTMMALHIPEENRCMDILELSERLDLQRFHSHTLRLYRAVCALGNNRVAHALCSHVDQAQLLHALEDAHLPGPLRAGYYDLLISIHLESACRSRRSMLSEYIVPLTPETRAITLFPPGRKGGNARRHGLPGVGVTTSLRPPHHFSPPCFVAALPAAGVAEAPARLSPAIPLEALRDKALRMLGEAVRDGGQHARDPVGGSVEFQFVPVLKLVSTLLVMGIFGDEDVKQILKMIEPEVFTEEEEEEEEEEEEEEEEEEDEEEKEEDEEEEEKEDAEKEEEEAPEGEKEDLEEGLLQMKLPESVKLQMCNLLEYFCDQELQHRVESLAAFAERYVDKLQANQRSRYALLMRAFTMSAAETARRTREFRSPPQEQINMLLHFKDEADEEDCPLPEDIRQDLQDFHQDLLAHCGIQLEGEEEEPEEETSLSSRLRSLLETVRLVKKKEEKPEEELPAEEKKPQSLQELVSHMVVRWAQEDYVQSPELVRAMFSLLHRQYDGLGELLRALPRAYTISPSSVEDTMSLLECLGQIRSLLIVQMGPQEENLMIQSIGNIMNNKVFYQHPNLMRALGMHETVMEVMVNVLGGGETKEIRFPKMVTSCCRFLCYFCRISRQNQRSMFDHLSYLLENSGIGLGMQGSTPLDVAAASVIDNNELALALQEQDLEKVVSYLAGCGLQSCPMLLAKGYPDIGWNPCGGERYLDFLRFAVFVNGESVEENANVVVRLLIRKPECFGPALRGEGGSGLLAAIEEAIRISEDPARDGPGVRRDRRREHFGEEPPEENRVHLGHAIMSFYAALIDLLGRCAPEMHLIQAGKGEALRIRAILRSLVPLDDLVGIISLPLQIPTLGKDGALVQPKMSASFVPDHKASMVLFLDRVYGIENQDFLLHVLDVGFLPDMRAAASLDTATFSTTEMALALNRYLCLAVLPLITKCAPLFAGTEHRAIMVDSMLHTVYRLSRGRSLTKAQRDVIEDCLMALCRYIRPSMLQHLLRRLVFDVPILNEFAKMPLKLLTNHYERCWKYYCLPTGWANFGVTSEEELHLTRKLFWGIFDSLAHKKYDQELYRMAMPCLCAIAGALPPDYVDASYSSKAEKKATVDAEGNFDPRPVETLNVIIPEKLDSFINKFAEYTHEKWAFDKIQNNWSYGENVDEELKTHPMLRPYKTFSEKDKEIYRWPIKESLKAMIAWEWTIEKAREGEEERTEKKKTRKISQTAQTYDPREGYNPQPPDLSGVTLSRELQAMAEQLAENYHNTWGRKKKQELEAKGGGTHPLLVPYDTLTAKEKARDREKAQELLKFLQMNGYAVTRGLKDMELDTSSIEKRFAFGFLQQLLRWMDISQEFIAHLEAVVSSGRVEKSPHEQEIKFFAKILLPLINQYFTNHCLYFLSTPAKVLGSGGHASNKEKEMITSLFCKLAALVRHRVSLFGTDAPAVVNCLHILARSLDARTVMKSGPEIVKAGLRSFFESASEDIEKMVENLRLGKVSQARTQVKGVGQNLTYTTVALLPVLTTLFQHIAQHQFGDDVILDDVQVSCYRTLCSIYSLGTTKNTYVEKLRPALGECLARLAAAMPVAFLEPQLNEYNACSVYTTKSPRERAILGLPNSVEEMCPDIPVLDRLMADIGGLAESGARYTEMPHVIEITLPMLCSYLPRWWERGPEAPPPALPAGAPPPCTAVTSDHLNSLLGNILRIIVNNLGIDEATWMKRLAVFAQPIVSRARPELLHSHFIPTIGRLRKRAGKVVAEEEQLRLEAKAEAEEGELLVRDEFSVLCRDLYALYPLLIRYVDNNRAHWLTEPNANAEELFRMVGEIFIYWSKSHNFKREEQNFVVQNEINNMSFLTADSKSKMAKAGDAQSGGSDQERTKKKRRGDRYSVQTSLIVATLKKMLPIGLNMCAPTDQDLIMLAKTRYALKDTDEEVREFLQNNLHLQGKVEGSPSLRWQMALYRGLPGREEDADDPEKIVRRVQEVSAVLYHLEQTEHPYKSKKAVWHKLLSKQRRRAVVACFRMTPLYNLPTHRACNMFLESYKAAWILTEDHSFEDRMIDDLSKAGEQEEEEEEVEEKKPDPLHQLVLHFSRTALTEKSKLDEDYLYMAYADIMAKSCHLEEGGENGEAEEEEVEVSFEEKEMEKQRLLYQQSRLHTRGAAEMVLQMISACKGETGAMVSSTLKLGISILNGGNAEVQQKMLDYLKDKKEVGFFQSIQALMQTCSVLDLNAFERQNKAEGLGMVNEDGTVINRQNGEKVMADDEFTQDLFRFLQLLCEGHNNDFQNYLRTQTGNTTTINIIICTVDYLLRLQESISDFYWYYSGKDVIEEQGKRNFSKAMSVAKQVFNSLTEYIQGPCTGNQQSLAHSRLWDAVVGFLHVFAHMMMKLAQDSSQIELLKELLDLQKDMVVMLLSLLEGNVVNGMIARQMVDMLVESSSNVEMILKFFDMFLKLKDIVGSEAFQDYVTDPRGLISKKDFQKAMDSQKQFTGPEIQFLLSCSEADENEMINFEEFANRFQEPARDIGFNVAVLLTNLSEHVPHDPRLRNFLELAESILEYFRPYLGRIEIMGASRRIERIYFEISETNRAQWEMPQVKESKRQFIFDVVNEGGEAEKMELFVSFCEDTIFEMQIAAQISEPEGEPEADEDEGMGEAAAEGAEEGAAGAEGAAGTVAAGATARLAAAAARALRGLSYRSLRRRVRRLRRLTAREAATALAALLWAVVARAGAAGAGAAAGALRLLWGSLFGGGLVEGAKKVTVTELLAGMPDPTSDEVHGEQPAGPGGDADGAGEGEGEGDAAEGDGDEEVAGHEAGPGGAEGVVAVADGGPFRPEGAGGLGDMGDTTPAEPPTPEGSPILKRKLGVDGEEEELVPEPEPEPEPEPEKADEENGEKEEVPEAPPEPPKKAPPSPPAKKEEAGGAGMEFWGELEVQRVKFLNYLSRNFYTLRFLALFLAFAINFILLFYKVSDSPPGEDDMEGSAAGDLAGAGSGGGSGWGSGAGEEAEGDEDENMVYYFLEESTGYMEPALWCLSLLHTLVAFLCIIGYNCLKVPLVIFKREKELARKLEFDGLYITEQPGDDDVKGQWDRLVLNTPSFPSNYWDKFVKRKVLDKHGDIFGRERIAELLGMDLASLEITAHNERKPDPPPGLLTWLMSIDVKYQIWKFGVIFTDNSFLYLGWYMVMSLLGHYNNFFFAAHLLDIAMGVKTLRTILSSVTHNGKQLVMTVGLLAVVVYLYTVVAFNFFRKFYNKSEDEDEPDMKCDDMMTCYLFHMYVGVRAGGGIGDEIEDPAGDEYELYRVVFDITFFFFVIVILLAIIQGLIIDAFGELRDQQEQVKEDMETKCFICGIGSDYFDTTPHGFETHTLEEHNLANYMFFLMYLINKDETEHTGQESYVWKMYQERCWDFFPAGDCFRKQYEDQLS

SMILES | Relative activity [1] | Relative activity [2] | Relative activity [3] | other results
C=C1CCC2(O)C3(C)CC4(O)OC2(C1OC(=O)c1ccccc1)C1(O)C3(O)C(OC(=O)c2ccc[nH]2)C(O)(C(C)C)C41C (stereo not given) | 3.9 |  |  | 
CC(C)C1(O)C(OC(=O)c2ccc[nH]2)C2(O)C3(C)CC4(O)OC5(CC(O)CCC35O)C2(O)C41C (stereo not given) | 0.2 | 28 | 0.42 | 
CC(C)[C@@]1(O)[C@@H](OC(=O)c2cc[nH]c2)[C@@]2(O)[C@]3(C)C[C@@]4(O)O[C@@]5([C@H](O)[C@@H](C)CC[C@]35O)[C@@]2(O)[C@@]41C [RYANODINE] | 100 |  |  | IC50 [4]: 34 nM; Relative activity [5]: 100; IC50 [6]: 3.5 nM; IC50 [7]: 3.3 nM
CC(C)C1(O)C(OC(=O)c2ccc[nH]2)C2(O)C3(C)CC4(O)OC5(CCCCC35O)C2(O)C41C (stereo not given) | 6.5 |  |  | 
CC1CCC2(O)C3(C)CC4(O)OC2(NC1=O)C1(O)C3(O)C(OC(=O)c2ccc[nH]2)C(O)(C(C)C)C41C (stereo not given) | 42 | 11 | 7.4 | 
CO/N=C1\C(C)CCC2(O)C3(C)CC4(O)OC12C1(O)C3(O)C(OC(=O)c2ccc[nH]2)C(O)(C(C)C)C41C (stereo not given) | 13 | 34 | 17 | 
CC(C)[C@@]1(O)[C@@H](OC(=O)c2ccc[nH]2)[C@@]2(O)[C@@]3(C)C[C@]4(O)O[C@@]5([C@H](O)[C@@H](C)CC[C@]35O)[C@@]2(O)[C@@]14C [RYANODINE] |  |  |  | Ki [8]: 1.8 nM
CC1=CCC2(O)C3(C)CC4(O)OC2(C1O)C1(O)C3(O)C(OC(=O)c2ccc[nH]2)C(O)(C(C)C)C41C (stereo not given) | 26 | 11 |  | 
CONC1C(C)CCC2(O)C3(C)CC4(O)OC12C1(O)C3(O)C(OC(=O)c2ccc[nH]2)C(O)(C(C)C)C41C (stereo not given) | 68 | 31 | 36 | 
CC1CCC2(O)C3(C)CC4(O)OC2(C1N)C1(O)C3(O)C(OC(=O)c2ccc[nH]2)C(O)(C(C)C)C41C (stereo not given) | 68 |  |  | 
CC1CCC2(O)C3(C)CC4(O)OC2(C1O)C1(O)C3(O)C(OC(=O)c2ccc[nH]2)C(O)(C(C)C)C41C (stereo not given) | 97 | 34 |  | 
